The source made the active and inactive calls. No cut-off for these calls is given here.
How the values were obtained:
Pseudomonas aeruginosa [1] = assay: Antimicrobial activity against multidrug-resistant Pseudomonas aeruginosa A/16575 up to 200 uM after 24 to 48 hrs by broth microdilution method; assay type: functional, organism-based
A549 [2] = assay: Selectivity index, ratio of IC50 for human MRC5 cells to IC50 for human A549 cells; assay type: functional
[3] = Cytostatic activity against human K562-TAX cells after 72 hrs by MTT assay; assay type: functional, cell-based
How it was run: (§1)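 Cells were seeded at 25,000–30,000 per well and pre-incubated for 24 h at 37°C in 5% CO2. Four-fold compound dilutions were added in duplicate and incubated for 72 h. MTT was added for 1–4 h, and formazan was dissolved in 10% aq SDS (pH 5.5) overnight at 37°C. OD was read at 540 nm. IC50 came from dose-response curves, mean ± SD of eight independent experiments.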

Nucleic Acid [4] = assay: Binding affinity to DNA (unknown origin) assessed as DNA intercalation by UV-visible spectrophotometry in presence of Ni2+; assay type: nucleic-acid assay
CCRF-CEM [5] = assay: Cell cycle arrest in human CCRF-CEM cells assessed as accumulation at S phase at IC50 after 24 hrs by propidium iodide staining-based flow cytometry; assay type: functional
How it was run: (§2)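 Cells were then fixed in 70% ethanol, washed in hypotonic citrate buffer, treated with RNase (50 µg/mL) and stained with propidium iodide. Flow cytometry used a 488 nm laser. Apoptosis was scored as the percentage of particles with propidium content below G0/G1.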

[6] = Cytostatic activity against human CEM-DNR cells after 72 hrs by MTT assay; assay type: functional, cell-based; how it was run: as §1
Nucleic Acid [7] = assay: Binding affinity to DNA (unknown origin) assessed as DNA intercalation by UV-visible spectrophotometry in presence of Fe3+; assay type: nucleic-acid assay
[8] = Metal chelating activity of the compound assessed as formation of Mg2+ complex by UV-vis spectrometry; assay type: physicochemical
CCRF-CEM [9] = assay: Cytostatic activity against human CCRF-CEM cells after 72 hrs by MTT assay; assay type: functional, cell-based; how it was run: as §1
[10] = Cytostatic activity against human HCT116 cells after 72 hrs by MTT assay; assay type: functional, cell-based; settings: HCT-116, 72 h; how it was run: as §1
[11] = Metal chelating activity of the compound assessed as formation of Ca2+ complex by UV-vis spectrometry; assay type: physicochemical
CCRF-CEM [12] = assay: Cell cycle arrest in human CCRF-CEM cells assessed as accumulation at S phase at 5 times IC50 after 24 hrs by propidium iodide staining-based flow cytometry; assay type: functional; how it was run: as §2
Candida parapsilosis = assay: Antifungal activity against Candida parapsilosis up to 200 uM after 24 to 48 hrs by broth microdilution method; assay type: functional, organism-based
[13] = Metal chelating activity of the compound assessed as formation of Co2+ complex by UV-vis spectrometry; assay type: physicochemical
CCRF-CEM [14] = assay: Cell cycle arrest in human CCRF-CEM cells assessed as accumulation at G0/G1 phase at 5 times IC50 after 24 hrs by propidium iodide staining-based flow cytometry; assay type: functional; how it was run: as §2
CCRF-CEM [15] = assay: Cell cycle arrest in human CCRF-CEM cells assessed as accumulation at G2/M phase at IC50 after 24 hrs by propidium iodide staining-based flow cytometry; assay type: functional; how it was run: as §2
CCRF-CEM [16] = assay: Induction of apoptosis in human CCRF-CEM cells assessed as inhibition of DNA synthesis at IC50 after 24 hrs by propidium iodide/BrdU staining by flow cytometry; assay type: functional; set-up: scale not given: the % may be the effect or the level left
[17] = Metal chelating activity of the compound assessed as formation of Fe2+ complex by UV-vis spectrometry; assay type: physicochemical
CCRF-CEM [18] = assay: Induction of apoptosis in human CCRF-CEM cells assessed as mitotic cells at 5 times IC50 after 24 hrs by pH3Ser10+ labeling-based flow cytometry; assay type: functional
CCRF-CEM [19] = assay: Induction of apoptosis in human CCRF-CEM cells assessed as apoptotic cells at 5 times IC50 after 24 hrs by propidium iodide staining-based flow cytometry; assay type: functional; how it was run: as §2
Nucleic Acid [20] = assay: Binding affinity to DNA (unknown origin) assessed as DNA intercalation by UV-visible spectrophotometry in presence of Cu2+; assay type: nucleic-acid assay
CCRF-CEM [21] = assay: Induction of apoptosis in human CCRF-CEM cells assessed as inhibition of DNA synthesis at 5 times IC50 after 24 hrs by propidium iodide/BrdU staining by flow cytometry; assay type: functional; set-up: scale not given: the % may be the effect or the level left
CCRF-CEM [22] = assay: Induction of apoptosis in human CCRF-CEM cells assessed as apoptotic cells at IC50 after 24 hrs by propidium iodide staining-based flow cytometry; assay type: functional; how it was run: as §2
[23] = Metal chelating activity of the compound assessed as formation of Cr3+ complex by UV-vis spectrometry; assay type: physicochemical
HCT-116 = assay: Selectivity index, ratio of IC50 for human MRC5 cells to IC50 for human HCT116 cells; assay type: functional
CCRF-CEM [24] = assay: Induction of apoptosis in human CCRF-CEM cells assessed as mitotic cells at IC50 after 24 hrs by pH3Ser10+ labeling-based flow cytometry; assay type: functional
Candida tropicalis = assay: Antifungal activity against Candida tropicalis up to 200 uM after 24 to 48 hrs by broth microdilution method; assay type: functional, organism-based
BJ [25] = assay: Selectivity index, ratio of IC50 for human BJ cells to IC50 for human p53-/- HCT116 cells; assay type: functional
BJ [26] = assay: Selectivity index, ratio of IC50 for human BJ cells to IC50 for human K562 cells; assay type: functional
Nucleic Acid [27] = assay: Binding affinity to DNA (unknown origin) assessed as DNA intercalation by UV-visible spectrophotometry; assay type: nucleic-acid assay
[28] = Metal chelating activity of the compound assessed as formation of Fe3+ complex by UV-vis spectrometry; assay type: physicochemical
BJ [29] = assay: Cytostatic activity against human BJ cells after 72 hrs by MTT assay; assay type: ADME, cell-based; how it was run: as §1
Nucleic Acid [30] = assay: Binding affinity to DNA (unknown origin) assessed as DNA intercalation by UV-visible spectrophotometry in presence of Zn2+; assay type: nucleic-acid assay
CCRF-CEM [31] = assay: Cell cycle arrest in human CCRF-CEM cells assessed as accumulation at G2/M phase at 5 times IC50 after 24 hrs by propidium iodide staining-based flow cytometry; assay type: functional; how it was run: as §2
[32] = system: Staphylococcus haemolyticus; assay: Antimicrobial activity against methicillin-resistant Staphylococcus haemolyticus A1/16568 up to 200 uM after 24 to 48 hrs by broth microdilution method; assay type: functional, organism-based
A549 [33] = assay: Selectivity index, ratio of IC50 for human BJ cells to IC50 for human A549 cells; assay type: functional
Staphylococcus aureus = assay: Antimicrobial activity against Staphylococcus aureus CCM 3953 up to 200 uM after 24 to 48 hrs by broth microdilution method; assay type: functional, organism-based
[34] = Metal chelating activity of the compound assessed as formation of Ni2+ complex by UV-vis spectrometry; assay type: physicochemical
[35] = Metal chelating activity of the compound assessed as formation of Cu2+ complex by UV-vis spectrometry; assay type: physicochemical
Pichia kudriavzevii = assay: Antifungal activity against Candida crusei up to 200 uM after 24 to 48 hrs by broth microdilution method; assay type: functional, organism-based
A549 [36] = assay: Cytostatic activity against human A549 cells after 72 hrs by MTT assay; assay type: functional, cell-based; settings: A549, 72 h; how it was run: as §1
Enterococcus faecalis = assay: Antimicrobial activity against Enterococcus faecalis CCM 4224 up to 200 uM after 24 to 48 hrs by broth microdilution method; assay type: functional, organism-based
Pseudomonas aeruginosa [37] = assay: Antimicrobial activity against Pseudomonas aeruginosa CCM 395 up to 200 uM after 24 to 48 hrs by broth microdilution method; assay type: functional, organism-based
BJ [38] = assay: Selectivity index, ratio of IC50 for human BJ cells to IC50 for human CEM-DNR cells; assay type: functional

For `O=C(N/N=C/c1ccccc1O)c1ccc2c3c(ccc2c1)N1Cc2c(ccc4cc(C(=O)N/N=C/c5ccccc5O)ccc24)N(C3)C1`, the Activity (Pseudomonas aeruginosa [1]) was “inactive”, the “Ratio IC50” value (A549 [2]) was 0.3 and the IC50 [3] was 0.83 µM. The Activity (Nucleic Acid [4]) was “Active”, the Activity (CCRF-CEM [5]) was 50.31% and the IC50 [6] was 4.25 µM. The Activity (Nucleic Acid [7]) was “Active”, the Activity [8] was “Not Active” and the IC50 (CCRF-CEM [9]) was 0.36 µM. For the same compound, the IC50 [10] was 0.39 µM, the Activity [11] was “Not Active” and the Activity (CCRF-CEM [12]) was 37.75%. For the same compound, the Activity (Candida parapsilosis) was “inactive”, the Activity [13] was “Active” and the Activity (CCRF-CEM [14]) was 43.33%. For the same compound, the Activity (CCRF-CEM [15]) was 19.09%, the Activity (CCRF-CEM [16]) was 50.71% and the Activity [17] was “Not Active”. The Activity (CCRF-CEM [18]) was 0.01%, the Activity (CCRF-CEM [19]) was 50.23% and the Activity (Nucleic Acid [20]) was “Active”. The Activity (CCRF-CEM [21]) was 5.94%, the Activity (CCRF-CEM [22]) was 18.07% and the Activity [23] was “Not Active”. For the same compound, the “Ratio IC50” value (HCT-116) was 0.8, the Activity (CCRF-CEM [24]) was 0.62% and the Activity (Candida tropicalis) was “inactive”. For the same compound, the “Ratio IC50” value (BJ [25]) was 1.7, the “Ratio IC50” value (BJ [26]) was 0.6 and the Activity (Nucleic Acid [27]) was “inactive”. The Activity [28] was “Active”, the IC50 (BJ [29]) was 0.27 µM and the Activity (Nucleic Acid [30]) was “Active”. For the same compound, the Activity (CCRF-CEM [31]) was 18.92%, the Activity [32] was “inactive” and the “Ratio IC50” value (A549 [33]) was 0.3. For the same compound, the Activity (Staphylococcus aureus) was “inactive”, the Activity [34] was “Active” and the Activity [35] was “Active”. The Activity (Pichia kudriavzevii) was “inactive”, the IC50 (A549 [36]) was 0.98 µM and the Activity (Enterococcus faecalis) was “inactive”. For the same compound, the Activity (Pseudomonas aeruginosa [37]) was “inactive” and the “Ratio IC50” value (BJ [38]) was 0.1.

For `COC(=O)c1ccc(O)c(/C=N/NC(=O)c2ccc3c4c(ccc3c2)N2Cc3c(ccc5cc(C(=O)N/N=C/c6cc(C(=O)OC)ccc6O)ccc35)N(C4)C2)c1`, the Activity (Pseudomonas aeruginosa [1]) was “inactive”, the “Ratio IC50” value (A549 [2]) was 7.7 and the IC50 [3] was 21.2 µM. The Activity (Nucleic Acid [4]) was “Active”, the Activity (CCRF-CEM [5]) was 38.54% and the IC50 [6] was 28.2 µM. For the same compound, the Activity (Nucleic Acid [7]) was “Active”, the Activity [8] was “Not Active” and the IC50 (CCRF-CEM [9]) was 5.62 µM. The IC50 [10] was 10.3 µM, the Activity [11] was “Not Active” and the Activity (CCRF-CEM [12]) was 55.48%. For the same compound, the Activity (Candida parapsilosis) was “inactive”, the Activity [13] was “Active” and the Activity (CCRF-CEM [14]) was 31.26%. The Activity (CCRF-CEM [15]) was 12.83%, the Activity (CCRF-CEM [16]) was 46.43% and the Activity [17] was “Not Active”. For the same compound, the Activity (CCRF-CEM [18]) was 0.86%, the Activity (CCRF-CEM [19]) was 14.56% and the Activity (Nucleic Acid [20]) was “Active”. For the same compound, the Activity (CCRF-CEM [21]) was 54.61%, the Activity (CCRF-CEM [22]) was 12.85% and the Activity [23] was “Not Active”. For the same compound, the “Ratio IC50” value (HCT-116) was 8.9, the Activity (CCRF-CEM [24]) was 1.19% and the Activity (Candida tropicalis) was “inactive”. For the same compound, the “Ratio IC50” value (BJ [25]) was 9.7, the “Ratio IC50” value (BJ [26]) was 9.4 and the Activity (Nucleic Acid [27]) was “inactive”. For the same compound, the Activity [28] was “Active”, the IC50 (BJ [29]) was 87.4 µM and the Activity (Nucleic Acid [30]) was “Active”. For the same compound, the Activity (CCRF-CEM [31]) was 13.26%, the Activity [32] was “inactive” and the “Ratio IC50” value (A549 [33]) was 7.7. For the same compound, the Activity (Staphylococcus aureus) was “inactive”, the Activity [34] was “Active” and the Activity [35] was “Active”. The Activity (Pichia kudriavzevii) was “inactive”, the IC50 (A549 [36]) was 11.9 µM and the Activity (Enterococcus faecalis) was “inactive”. For the same compound, the Activity (Pseudomonas aeruginosa [37]) was “inactive” and the “Ratio IC50” value (BJ [38]) was 3.2.
